Assay results published in ChEMBL document CHEMBL1150387, “Development and experimental validation of a docking strategy for the generation of kinase-targeted libraries” (J Med Chem, 2008).

Columns and labels:
[1] = molecular target: Insulin-like growth factor 1 receptor (Homo sapiens) (UniProt P08069); experiment: Inhibition of IGF1R at 10 uM by HTRF assay relative to control
In short: (§1)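 HTRF kinase assay, one panel of kinases. Inhibitor stock 50 µM in 100% DMSO; tested at 10 µM. ATP and substrate at final levels near Km. Final buffer: 50 mM Hepes/NaOH pH 7.4, 40 µM Na3VO4, 0.005% Tween-20, 1 mM DTT, MnCl2 or MgCl2 at kinase-dependent levels. Started by adding ATP/substrate. Reaction run at room temperature, time varied by kinase. Detection mix in 50 mM Hepes pH 7.4, 0.1% BSA, 150 mM KF, incubated ≥1 h at room temperature. Activity expressed as % of uninhibited control; n=2.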

[2] = molecular target: Mitogen-activated protein kinase 9 (Homo sapiens) (UniProt P45984); experiment: Inhibition of JNK2 at 10 uM by HTRF assay relative to control; in short: as §1
[3] = Inhibition of AMPKalpha at 10 uM by HTRF assay relative to control; in short: as §1
[4] = molecular target: T1, Tyrosine-protein kinase ZAP-70 (Homo sapiens) (UniProt P43403); experiment: Inhibition of ZAP70 at 10 uM by HTRF assay relative to control; in short: as §1
T1 sequence (whole entry): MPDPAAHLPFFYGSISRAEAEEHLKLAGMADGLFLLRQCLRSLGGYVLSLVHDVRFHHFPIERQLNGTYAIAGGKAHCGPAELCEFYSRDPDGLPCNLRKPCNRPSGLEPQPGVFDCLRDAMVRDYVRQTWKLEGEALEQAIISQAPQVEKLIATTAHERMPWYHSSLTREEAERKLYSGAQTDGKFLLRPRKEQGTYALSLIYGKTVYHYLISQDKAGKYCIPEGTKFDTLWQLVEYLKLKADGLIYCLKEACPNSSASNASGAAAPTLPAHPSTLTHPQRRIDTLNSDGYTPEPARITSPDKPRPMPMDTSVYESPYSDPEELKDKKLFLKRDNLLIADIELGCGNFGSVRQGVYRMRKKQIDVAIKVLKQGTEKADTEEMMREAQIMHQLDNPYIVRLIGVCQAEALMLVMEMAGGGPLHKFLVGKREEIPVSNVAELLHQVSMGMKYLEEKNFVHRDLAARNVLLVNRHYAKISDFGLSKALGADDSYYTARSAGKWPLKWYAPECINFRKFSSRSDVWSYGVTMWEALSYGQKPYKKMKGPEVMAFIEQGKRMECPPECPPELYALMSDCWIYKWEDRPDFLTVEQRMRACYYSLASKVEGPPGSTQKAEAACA

[5] = molecular target: Proto-oncogene tyrosine-protein kinase Src (Homo sapiens) (UniProt P12931); experiment: Inhibition of Src at 10 uM by HTRF assay relative to control; in short: as §1
[6] = molecular target: Tyrosine-protein kinase Lyn (Homo sapiens) (UniProt P07948); experiment: Inhibition of Lyn at 10 uM by HTRF assay relative to control; in short: as §1
[7] = molecular target: T2, Tyrosine-protein kinase JAK3 (Homo sapiens) (UniProt P52333); experiment: Inhibition of JAK3 at 10 uM by HTRF assay relative to control; in short: as §1
T2 sequence (whole entry): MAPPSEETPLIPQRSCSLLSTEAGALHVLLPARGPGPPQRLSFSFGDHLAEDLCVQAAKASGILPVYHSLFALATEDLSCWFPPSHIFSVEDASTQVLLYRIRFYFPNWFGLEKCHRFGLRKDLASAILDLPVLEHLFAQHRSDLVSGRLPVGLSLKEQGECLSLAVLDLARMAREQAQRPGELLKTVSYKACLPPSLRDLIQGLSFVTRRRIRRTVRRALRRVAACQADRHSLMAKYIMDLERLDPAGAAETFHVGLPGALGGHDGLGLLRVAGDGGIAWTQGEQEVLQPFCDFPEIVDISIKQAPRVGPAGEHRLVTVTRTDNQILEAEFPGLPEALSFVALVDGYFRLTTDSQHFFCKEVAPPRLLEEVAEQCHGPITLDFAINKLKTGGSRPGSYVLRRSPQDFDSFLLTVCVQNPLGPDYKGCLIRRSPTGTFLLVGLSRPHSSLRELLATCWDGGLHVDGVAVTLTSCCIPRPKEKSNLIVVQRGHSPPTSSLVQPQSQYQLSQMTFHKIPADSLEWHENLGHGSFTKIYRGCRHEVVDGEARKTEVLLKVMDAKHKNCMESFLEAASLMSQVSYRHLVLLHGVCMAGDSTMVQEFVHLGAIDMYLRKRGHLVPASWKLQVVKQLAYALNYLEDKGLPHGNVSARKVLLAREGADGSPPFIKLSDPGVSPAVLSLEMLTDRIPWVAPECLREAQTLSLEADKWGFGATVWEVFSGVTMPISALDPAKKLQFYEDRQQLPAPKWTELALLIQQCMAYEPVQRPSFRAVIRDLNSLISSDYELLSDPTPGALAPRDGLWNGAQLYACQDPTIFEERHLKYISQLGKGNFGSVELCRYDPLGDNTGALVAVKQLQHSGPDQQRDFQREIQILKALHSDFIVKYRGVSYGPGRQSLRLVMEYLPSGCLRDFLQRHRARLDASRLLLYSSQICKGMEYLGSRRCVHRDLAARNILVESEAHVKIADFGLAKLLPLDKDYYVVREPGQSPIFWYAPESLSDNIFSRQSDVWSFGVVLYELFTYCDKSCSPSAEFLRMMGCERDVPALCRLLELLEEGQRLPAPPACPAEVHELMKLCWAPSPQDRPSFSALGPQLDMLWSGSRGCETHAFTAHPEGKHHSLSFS

[8] = molecular target: Tyrosine-protein kinase Fes/Fps (Homo sapiens) (UniProt P07332); experiment: Inhibition of FES at 10 uM by HTRF assay relative to control; in short: as §1
[9] = molecular target: High affinity nerve growth factor receptor (Homo sapiens) (UniProt P04629); experiment: Inhibition of TrkA at 10 uM by HTRF assay relative to control; in short: as §1
Chain of High affinity nerve growth factor receptor (Homo sapiens) (P04629 33-796 limits assumed): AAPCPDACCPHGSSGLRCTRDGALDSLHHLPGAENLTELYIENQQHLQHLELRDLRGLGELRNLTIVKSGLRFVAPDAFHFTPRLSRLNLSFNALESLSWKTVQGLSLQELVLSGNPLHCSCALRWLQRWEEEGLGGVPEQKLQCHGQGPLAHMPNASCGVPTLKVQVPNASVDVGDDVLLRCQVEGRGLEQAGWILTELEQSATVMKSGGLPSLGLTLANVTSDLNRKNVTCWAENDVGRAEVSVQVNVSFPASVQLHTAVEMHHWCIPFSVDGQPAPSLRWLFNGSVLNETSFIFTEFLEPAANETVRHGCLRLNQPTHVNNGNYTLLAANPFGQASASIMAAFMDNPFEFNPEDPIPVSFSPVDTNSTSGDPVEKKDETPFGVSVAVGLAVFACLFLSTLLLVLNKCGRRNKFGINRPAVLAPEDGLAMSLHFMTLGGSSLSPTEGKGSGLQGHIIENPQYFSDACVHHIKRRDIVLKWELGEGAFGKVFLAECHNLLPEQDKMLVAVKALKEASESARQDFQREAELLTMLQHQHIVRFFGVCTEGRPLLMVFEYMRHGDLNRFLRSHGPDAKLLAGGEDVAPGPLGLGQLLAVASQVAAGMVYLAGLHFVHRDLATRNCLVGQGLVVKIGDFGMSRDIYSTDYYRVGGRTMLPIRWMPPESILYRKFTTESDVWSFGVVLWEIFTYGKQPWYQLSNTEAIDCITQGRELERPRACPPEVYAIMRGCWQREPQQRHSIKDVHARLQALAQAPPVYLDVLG

Chain of Proto-oncogene tyrosine-protein kinase Src (Homo sapiens) (P12931 2-536 limits assumed): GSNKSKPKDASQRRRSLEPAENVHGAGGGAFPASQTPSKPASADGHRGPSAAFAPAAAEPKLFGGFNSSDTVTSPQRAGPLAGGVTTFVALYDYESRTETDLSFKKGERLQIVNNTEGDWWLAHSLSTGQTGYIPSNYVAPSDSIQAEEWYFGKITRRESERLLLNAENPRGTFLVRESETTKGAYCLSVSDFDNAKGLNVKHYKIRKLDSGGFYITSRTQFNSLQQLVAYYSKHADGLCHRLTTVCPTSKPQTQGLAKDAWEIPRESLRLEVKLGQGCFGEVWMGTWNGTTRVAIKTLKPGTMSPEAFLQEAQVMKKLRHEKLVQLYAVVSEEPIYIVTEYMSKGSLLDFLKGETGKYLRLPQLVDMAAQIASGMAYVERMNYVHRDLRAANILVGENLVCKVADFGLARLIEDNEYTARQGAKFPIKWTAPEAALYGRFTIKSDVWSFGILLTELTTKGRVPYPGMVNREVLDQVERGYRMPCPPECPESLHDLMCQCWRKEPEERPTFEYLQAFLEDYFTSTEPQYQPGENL
Chain of Tyrosine-protein kinase Fes/Fps (Homo sapiens) (P07332 whole entry): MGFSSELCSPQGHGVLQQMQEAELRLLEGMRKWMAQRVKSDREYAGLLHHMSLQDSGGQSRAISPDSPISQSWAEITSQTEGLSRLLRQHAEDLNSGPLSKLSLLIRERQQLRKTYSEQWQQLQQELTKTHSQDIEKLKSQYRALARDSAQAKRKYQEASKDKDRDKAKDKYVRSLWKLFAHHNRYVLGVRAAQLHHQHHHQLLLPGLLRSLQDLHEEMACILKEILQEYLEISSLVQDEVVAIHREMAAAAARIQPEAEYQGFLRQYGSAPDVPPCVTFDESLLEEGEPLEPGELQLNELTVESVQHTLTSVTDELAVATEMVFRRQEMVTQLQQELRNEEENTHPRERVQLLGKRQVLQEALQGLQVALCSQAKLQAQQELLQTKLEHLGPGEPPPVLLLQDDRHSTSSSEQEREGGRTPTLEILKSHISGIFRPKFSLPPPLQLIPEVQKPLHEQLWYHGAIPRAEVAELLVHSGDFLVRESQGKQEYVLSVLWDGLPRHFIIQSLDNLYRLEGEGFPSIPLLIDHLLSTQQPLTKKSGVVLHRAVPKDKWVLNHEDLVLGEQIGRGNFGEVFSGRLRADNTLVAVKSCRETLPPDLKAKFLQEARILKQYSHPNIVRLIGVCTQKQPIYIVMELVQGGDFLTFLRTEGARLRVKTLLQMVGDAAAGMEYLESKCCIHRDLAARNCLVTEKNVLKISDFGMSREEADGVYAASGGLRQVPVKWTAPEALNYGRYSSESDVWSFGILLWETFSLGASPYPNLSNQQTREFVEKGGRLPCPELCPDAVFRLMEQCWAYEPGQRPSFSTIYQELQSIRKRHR
Chain of Insulin-like growth factor 1 receptor (Homo sapiens) (P08069 31-736 limits assumed): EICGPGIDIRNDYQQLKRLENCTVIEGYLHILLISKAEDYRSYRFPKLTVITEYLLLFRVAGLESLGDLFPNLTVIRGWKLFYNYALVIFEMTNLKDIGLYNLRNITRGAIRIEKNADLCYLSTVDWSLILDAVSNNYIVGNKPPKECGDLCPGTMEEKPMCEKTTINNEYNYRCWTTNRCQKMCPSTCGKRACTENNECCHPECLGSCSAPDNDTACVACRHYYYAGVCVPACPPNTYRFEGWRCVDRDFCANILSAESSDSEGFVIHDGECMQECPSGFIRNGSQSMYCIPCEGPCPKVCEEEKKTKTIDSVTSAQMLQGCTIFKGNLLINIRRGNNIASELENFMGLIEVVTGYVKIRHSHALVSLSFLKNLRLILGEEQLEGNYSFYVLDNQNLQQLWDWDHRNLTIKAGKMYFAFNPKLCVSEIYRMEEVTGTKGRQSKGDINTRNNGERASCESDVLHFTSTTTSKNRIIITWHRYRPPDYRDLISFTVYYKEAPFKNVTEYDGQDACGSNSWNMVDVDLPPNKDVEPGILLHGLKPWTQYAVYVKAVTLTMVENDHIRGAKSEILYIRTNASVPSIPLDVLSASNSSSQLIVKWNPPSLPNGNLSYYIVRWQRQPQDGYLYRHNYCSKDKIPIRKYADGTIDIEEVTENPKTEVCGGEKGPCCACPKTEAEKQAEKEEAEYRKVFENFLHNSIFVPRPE
Chain of Insulin-like growth factor 1 receptor (Homo sapiens) (P08069 741-1367 limits assumed): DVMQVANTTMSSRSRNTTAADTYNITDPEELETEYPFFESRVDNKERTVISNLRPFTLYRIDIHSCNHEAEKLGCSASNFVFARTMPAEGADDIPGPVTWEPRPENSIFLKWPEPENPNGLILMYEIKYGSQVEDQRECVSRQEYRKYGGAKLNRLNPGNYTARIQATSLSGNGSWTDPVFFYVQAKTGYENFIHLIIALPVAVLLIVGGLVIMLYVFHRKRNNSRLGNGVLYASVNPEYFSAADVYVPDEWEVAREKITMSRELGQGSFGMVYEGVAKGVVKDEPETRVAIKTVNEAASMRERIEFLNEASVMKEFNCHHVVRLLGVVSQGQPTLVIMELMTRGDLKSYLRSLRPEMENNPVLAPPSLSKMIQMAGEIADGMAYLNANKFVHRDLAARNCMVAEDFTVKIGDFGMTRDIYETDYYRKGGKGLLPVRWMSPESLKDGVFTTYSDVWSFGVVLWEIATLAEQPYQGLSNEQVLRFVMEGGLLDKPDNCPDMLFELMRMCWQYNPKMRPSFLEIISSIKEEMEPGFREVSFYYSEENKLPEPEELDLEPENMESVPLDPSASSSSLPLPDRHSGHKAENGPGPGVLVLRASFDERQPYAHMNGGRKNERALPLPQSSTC
Chain of Mitogen-activated protein kinase 9 (Homo sapiens) (P45984 whole entry, looked up): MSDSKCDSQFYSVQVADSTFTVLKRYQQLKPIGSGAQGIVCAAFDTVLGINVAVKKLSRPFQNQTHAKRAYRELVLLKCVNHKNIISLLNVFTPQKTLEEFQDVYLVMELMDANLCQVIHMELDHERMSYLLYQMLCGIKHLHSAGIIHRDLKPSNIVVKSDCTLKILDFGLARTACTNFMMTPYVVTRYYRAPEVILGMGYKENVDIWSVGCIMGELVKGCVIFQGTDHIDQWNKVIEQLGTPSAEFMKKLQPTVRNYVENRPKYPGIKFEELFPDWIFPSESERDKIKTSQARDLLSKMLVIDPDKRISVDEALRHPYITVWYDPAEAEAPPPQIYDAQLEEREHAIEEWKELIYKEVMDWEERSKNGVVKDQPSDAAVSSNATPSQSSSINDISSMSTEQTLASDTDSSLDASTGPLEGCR
Chain of Tyrosine-protein kinase Lyn (Homo sapiens) (P07948 2-512 limits assumed): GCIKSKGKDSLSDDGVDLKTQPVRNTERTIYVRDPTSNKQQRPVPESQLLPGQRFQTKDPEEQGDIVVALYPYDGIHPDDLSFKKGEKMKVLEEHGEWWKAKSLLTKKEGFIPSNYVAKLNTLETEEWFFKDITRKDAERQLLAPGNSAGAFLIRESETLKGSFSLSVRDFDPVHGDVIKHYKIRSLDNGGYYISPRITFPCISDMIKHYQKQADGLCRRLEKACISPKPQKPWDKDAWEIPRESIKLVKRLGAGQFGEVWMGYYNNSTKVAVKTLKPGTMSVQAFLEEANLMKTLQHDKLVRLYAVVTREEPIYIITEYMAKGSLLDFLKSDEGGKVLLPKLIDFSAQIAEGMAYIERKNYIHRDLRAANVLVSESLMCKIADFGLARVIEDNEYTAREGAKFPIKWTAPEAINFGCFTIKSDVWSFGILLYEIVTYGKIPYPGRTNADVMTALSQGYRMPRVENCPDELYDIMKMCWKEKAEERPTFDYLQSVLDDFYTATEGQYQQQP

CN(CCc1ccccn1)C(=O)[C@@H]1CCCN1c1nccc(Nc2ccccc2)n1
inhibition [1]: 0% | inhibition [2]: 2% | inhibition [3]: 0% | inhibition [4]: 3% | inhibition [5]: 0% | inhibition [6]: 0% | inhibition [7]: 0% | inhibition [8]: 8% | inhibition [9]: 8%

Cc1cccc(N(C)c2cc(Nc3cccc(C(=O)N4CCCC5CCCCC54)c3)ncn2)c1 (centres undefined)
inhibition [1]: 0% | inhibition [2]: 0% | inhibition [3]: 1% | inhibition [4]: 0% | inhibition [5]: 3% | inhibition [6]: 9% | inhibition [7]: 0% | inhibition [8]: 7% | inhibition [9]: 12%

O=C(C1CCN(c2nccc(Nc3ccccc3)n2)CC1)N1CC[C@@H](O)C1
inhibition [1]: 0% | inhibition [2]: 5% | inhibition [3]: 7% | inhibition [4]: 3% | inhibition [5]: 4% | inhibition [6]: 14% | inhibition [7]: 0% | inhibition [8]: 2% | inhibition [9]: 12%

Nc1nc(N2CCOCC2)cc(N2CCC(C(=O)NCCc3ccc(O)cc3)CC2)n1
inhibition [1]: 0% | inhibition [2]: 3% | inhibition [3]: 12% | inhibition [4]: 2% | inhibition [5]: 2% | inhibition [6]: 5% | inhibition [7]: 0% | inhibition [8]: 6% | inhibition [9]: 6%

O=C(NC[C@@H]1CCCO1)c1cccc(Nc2nccc(Nc3ccc4ncsc4c3)n2)c1
inhibition [1]: 83% | inhibition [2]: 87% | inhibition [3]: 36% | inhibition [4]: 19% | inhibition [5]: 97% | inhibition [6]: 90% | inhibition [7]: 84% | inhibition [8]: 90% | inhibition [9]: 34%

Nc1nc(Nc2ccccc2)cc(N2CCC(C(=O)NCCc3ccccn3)CC2)n1
inhibition [1]: 0% | inhibition [2]: 1% | inhibition [3]: 0% | inhibition [4]: 0% | inhibition [5]: 0% | inhibition [6]: 1% | inhibition [7]: 0% | inhibition [8]: 0% | inhibition [9]: 5%

Nc1nc(Nc2ccc3ncsc3c2)cc(N2CCC[C@H]2C(=O)NCCc2cccc(I)c2)n1
inhibition [1]: 0% | inhibition [2]: 5% | inhibition [3]: 6% | inhibition [4]: 2% | inhibition [5]: 0% | inhibition [6]: 13% | inhibition [7]: 16% | inhibition [8]: 8% | inhibition [9]: 5%

Cc1cccc(N(C)c2cc(Nc3cccc(C(=O)N(C)CCc4ccccn4)c3)ncn2)c1
inhibition [1]: 0% | inhibition [2]: 4% | inhibition [3]: 0% | inhibition [4]: 4% | inhibition [5]: 15% | inhibition [6]: 14% | inhibition [7]: 7% | inhibition [8]: 15% | inhibition [9]: 10%

Cc1cccc(Nc2nccc(Nc3cccc(C(=O)N(C)CCc4ccccn4)c3)n2)c1
inhibition [1]: 87% | inhibition [2]: 37% | inhibition [3]: 17% | inhibition [4]: 23% | inhibition [5]: 64% | inhibition [6]: 47% | inhibition [7]: 50% | inhibition [8]: 75% | inhibition [9]: 60%

Cc1cccc(N(C)c2cc(Nc3cccc(C(=O)NCCCn4ccnc4)c3)ncn2)c1
inhibition [1]: 0% | inhibition [2]: 22% | inhibition [3]: 5% | inhibition [4]: 4% | inhibition [5]: 24% | inhibition [6]: 27% | inhibition [7]: 3% | inhibition [8]: 22% | inhibition [9]: 7%

CN(C)CC(C)(C)CNC(=O)[C@@H]1CCCN1c1nccc(Nc2ccccc2)n1
inhibition [1]: 0% | inhibition [2]: 2% | inhibition [3]: 10% | inhibition [4]: 1% | inhibition [5]: 0% | inhibition [6]: 13% | inhibition [7]: 0% | inhibition [8]: 20% | inhibition [9]: 6%

COc1cccc(Nc2cc(Nc3cccc(C(=O)N(C)CCc4ccccn4)c3)nc(N)n2)c1
inhibition [1]: 0% | inhibition [2]: 9% | inhibition [3]: 13% | inhibition [4]: 3% | inhibition [5]: 6% | inhibition [6]: 9% | inhibition [7]: 18% | inhibition [8]: 7% | inhibition [9]: 9%

Cc1cccc(N(C)c2cc(N3CCN(C(=O)Cc4c[nH]c5ccccc45)CC3)ncn2)c1
inhibition [1]: 0% | inhibition [2]: 5% | inhibition [3]: 3% | inhibition [4]: 2% | inhibition [5]: 0% | inhibition [6]: 6% | inhibition [7]: 0% | inhibition [8]: 24% | inhibition [9]: 2%

O=C(NC1Cc2ccccc2C1)c1cccc(Nc2ccnc(N3CCN(c4ccccc4)CC3)n2)c1
inhibition [1]: 0% | inhibition [2]: 3% | inhibition [3]: 9% | inhibition [4]: 6% | inhibition [5]: 9% | inhibition [6]: 4% | inhibition [7]: 0% | inhibition [8]: 5% | inhibition [9]: 5%

Clc1ccc2sc(CN3CCN(c4ncnc5c4CN(Cc4ccccc4)CC5)CC3)cc2c1
inhibition [1]: 0% | inhibition [2]: 5% | inhibition [3]: 16% | inhibition [4]: 5% | inhibition [5]: 0% | inhibition [6]: 17% | inhibition [7]: 0% | inhibition [8]: 6% | inhibition [9]: 13%

O=C(c1nc(SCc2ccc(Cl)cc2)n2ccccc12)N1CCN(c2cc(Nc3cccc(Br)c3)ncn2)CC1
inhibition [1]: 0% | inhibition [2]: 3% | inhibition [3]: 5% | inhibition [4]: 1% | inhibition [5]: 2% | inhibition [6]: 4% | inhibition [7]: 0% | inhibition [8]: 0% | inhibition [9]: 5%
